# Source: PubChem BioAssay
# TRPC4 potent: allosteric potentiators of mouse TRPC4 channel; Q9QUQ5; HEK293 TRPC4beta/mu-opioid, DAMGO EC20, Fluo-4 Ca2+ flux; active compounds read high; B-score at 10 µM; hit rate 0.42% among 310,000;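 active = B-score of calcium response area above 5 SD of library B-scores, with initial fluorescence ratio within 5 SD of library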;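 note: B-score of integrated fluorescence ratio over time as area under calcium response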
# TRPC4 act: activators of mouse TRPC4 channel. Q9QUQ5. HEK293 TRPC4beta/mu-opioid, Fluo4 calcium fluorescence; active compounds read high. B-score at 10 µM. hit rate 0.49% among 310,000. AID 2237;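 active = B-score above 5 SD of library B-scores, and initial fluorescence ratio not above library mean plus 5 SD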;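 note: positive B-score marks a calcium rise read as TRPC4 activation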
#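 Incubation: 45 min room-temperature Fluo4 loading, 110 s read / System: HEK293 cells stably co-expressing mouse TRPC4beta and mu-opioid receptor / Signal: Fluo4 fluorescence, kinetic / Control set: buffer (low) and maximal DAMGO (high) / Measure: integrated baseline-normalised fluorescence ratio, converted to per-well B score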
# TRPC6 act: activates the mouse TRPC6 cation channel; Q61143; HEK293-TRPC6 membrane potential dye fluorescence; active compounds read high; B-score at 10 µM; hit rate 0.13% among 310,000; AID 2550;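 active = B-score of the integrated fluorescence ratio above library mean plus 3 SD, and starting fluorescence ratio within library mean plus 5 SD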;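 note: higher score means more depolarization so channel activation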
# Kir21 inh: inhibitors of mouse Kir2.1 inward-rectifier potassium channel; P35561; hit rate 0.85% among 310,000; AID 1672; B-score at 10 µM; HEK293-Kir2.1, FluxOR thallium flux fluorescence; active compounds read low;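 active = fluorescence ratio B-score at or below minus 3 SD of library scores, with starting-brightness B-score within 2 SD, cut at about -4.2 in these data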;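 note: channel flux triggered by added potassium and thallium sulfate stimulus; B-score of peak minus minimum fluorescence over baseline after thallium stimulus; more negative B-score means stronger Kir2.1 block with less thallium influx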
# TRPC4 inh: blocks the mouse TRPC4 cation channel. Q9QUQ5. HEK293 TRPC4beta/mu-opioid, DAMGO-evoked Fluo4 calcium flux; active compounds read low. B-score at 10 µM. hit rate 0.39% among 300,000. AID 2247;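 active = B-score over 3 SD under the library average, no early fluorescence shift, positive overall ratio signal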
#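 Material: HEK293 cells with stable TRPC4beta plus mu-opioid receptor expression / Probe or stimulus: DAMGO in two steps, submaximal then maximal / Compound: single concentration per test compound / Technique: kinetic Fluo4 fluorescence imaging of calcium influx / Read-out: per-well B score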
# TRPC6 inh: blocks the mouse TRPC6 cation channel | Q61143 | HEK293-TRPC6, membrane potential dye, ACh-evoked depolarization; active compounds read low | B-score at 10 µM | hit rate 1.1% among 310,000 | AID 2553;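 active = B-score under library mean minus 3 SD, initial fluorescence not abnormally high, positive integrated signal ratio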;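 note: B-score derived from integrated fluorescence ratio over the kinetic read; more negative B-score means stronger inhibition of depolarization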
# HEK293 TRPC6 ctr: parental HEK293 nonspecific activity of TRPC6 modulators. membrane potential signal change, % at 10 µM. hit rate 51% among 2,400. shares compounds with TRPC6 inh. membrane potential dye fluorescence;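 active = membrane potential signal moves up or down beyond 5 SD from buffer-only wells, on both duplicate plates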
# HEK293 MPD ctr 2: parental HEK293 nonspecific activity of TRPC6 modulators, second screen; membrane potential dye fluorescence; after compound, maximal acetylcholine stimulation; hit rate 14% among 2,400; inhibition, % at 10 µM; shares compounds with TRPC6 inh;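 active = membrane potential signal drops by more than 5 SD from the mean control signal, in both duplicate plates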;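 note: plate controls were acetylcholine ECmax control wells for no effect and buffer only wells for full effect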
# TRPC4 ctr mod: selectivity of TRPC6 modulators against mouse TRPC4; shares compounds with TRPC6 inh; HEK293 TRPC4/mu-opioid, membrane potential fluorescence; percent change from control (negative = decrease, positive = increase), % at 10 µM; hit rate 69% among 2,400;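 active = membrane potential signal moved up or down beyond 5 SD of buffer control wells, in both duplicate plates, actives on both sides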;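 note: plate controls were assay buffer wells for no effect and DAMGO maximal-effect wells for full effect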
# TRPC4/MOR inh 2: mouse TRPC4 off-target activity of TRPC6 modulators, second screen; inhibition, % at 10 µM; hit rate 55% among 2,400; shares compounds with TRPC6 inh; HEK293 TRPC4/mu-opioid, membrane potential dye fluorescence; stimulated with maximal-effect DAMGO;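 active = drop in membrane potential signal beyond 5 SD of the control wells in both duplicate plates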;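 note: TRPC4 counter screen for TRPC6 hits run under conditions tuned for TRPC6 not TRPC4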
# TRPC6 block conf: confirmation of mouse TRPC6 inhibitors; shares compounds with TRPC6 inh; HEK293-TRPC6, membrane potential dye, ACh-evoked depolarization; inhibition, % at 10 µM; hit rate 43% among 3,300; AID 488960;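 active = fluorescence ratio falls more than 5 SD below the full-stimulation control mean, in both duplicate runs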;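 note: integrated fluorescence ratio of peak minus minimum over baseline after agonist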
# TRPC6 act confirm: mouse TRPC6 activator confirmation | shares compounds with TRPC6 inh | HEK293-TRPC6 membrane potential dye fluorescence, FDSS | activation, % at 10 µM | hit rate 11% among 2,800 | AID 488961;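 active = ratio signal rise beyond 5 SD above unstimulated control wells' mean, seen in both duplicate runs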;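 note: plate controls were buffer EC0 wells for no effect and acetylcholine ECmax response for full effect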
# Starred values were filed as active, the others as inactive; i = inactive; / = not tested or not shown; + = active, no number. An excerpt weighted towards active compounds, which were near 2.9% of everything screened.
SMILES,TRPC4 potent,TRPC4 act,TRPC6 act,Kir21 inh,TRPC4 inh,TRPC6 inh,HEK293 TRPC6 ctr,HEK293 MPD ctr 2,TRPC4 ctr mod,TRPC4/MOR inh 2,TRPC6 block conf,TRPC6 act confirm
COc1ccc(/C=N/n2c(C)nc3ccccc3c2=O)cc1OC,i,i,i,1.1,i,-6.3*,i,i,i,i,i,i
COCCNCCCOc1ccc(Cl)cc1Br,i,i,i,-0.06,i,i,/,/,/,/,/,/
Cc1c(OCC(=O)NCCN2CCOCC2)ccc2c3c(c(=O)oc12)CCC3,i,i,i,1.5,i,-5.2*,i,i,-14%*,i,i,i
CCCCCc1cc(O)c2c(C)cc(=O)oc2c1,i,i,i,-0.48,i,i,/,/,/,/,/,/
CCOC(=O)c1sc(NC(=O)C2CCC2)cc1C,i,i,i,0.12,i,i,/,/,/,/,/,/
CCC(C)(C)c1ccc(OCCCC[n+]2ccc(C)cc2)c(C(C)(C)CC)c1,i,i,i,-4.9*,i,-6.2*,i,i,-14%*,i,i,i
Cc1ccc(NC(=O)CSc2nnc(Cc3ccccc3)c(=O)[nH]2)c(C)c1,i,i,i,0.06,i,i,/,/,/,/,/,/
Cc1cc(=O)oc2cc(NC(=S)NNC(=O)c3c(Cl)cnn3C)ccc12,i,i,i,0.06,i,i,/,/,/,/,/,/
N=c1c(C(=O)NCC2CCCO2)cc2c(=O)n3ccccc3nc2n1C1CCCCC1 (stereo not drawn),i,i,i,-0.43,i,-5.4*,-100%*,i,-24%*,i,i,i
CCOC(=O)C1=C(C)N(CCCCCC(=O)O)C(=O)NC1c1ccc(Cl)cc1 (stereo not drawn),i,i,i,0.84,i,i,/,/,/,/,/,/
Oc1ccccc1-c1nc(NCc2ccco2)c2ccccc2n1,i,i,i,1.1,i,i,/,/,/,/,/,/
CCOC(=O)C1=NN(C(=O)c2ccc(OC)cc2)C(O)(c2ccc(Cl)cc2)C1 (stereo not drawn),i,70*,17*,1,i,i,344%*,i,76%*,i,/,209%*
O=C(CN1CCCC1)N1c2ccccc2Sc2ccc(C(F)(F)F)cc21,i,i,i,-1.2,i,-5.6*,i,i,12%*,i,53%*,/
Cc1ccc(C(=O)N2CCC(C(=O)Nc3cccc([N+](=O)[O-])c3)CC2)cc1,i,i,i,0.68,i,i,/,/,/,/,/,/
